# Assay results: ChEMBL document CHEMBL1138692 (Bioorg Med Chem Lett, 2004)
# pIC50, pKi: −log10 of the molar value.
# What was measured:
# [1] = test system: MT4; assay: Antiviral activity against PI resistant virus D545701 in MT-4 cell line; format: functional, cell-based; settings: Homo sapiens
# In short: (§1)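 Antiviral IC50 measured in MT4 cells infected with the named HIV strain: wild-type HXB2, or the multi-PI-resistant EP13 or D545701.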
# [2] = test system: MT4; assay: Antiviral activity against wild-type HIV virus (HXB2) in MT-4 cell line; format: functional, cell-based; settings: Homo sapiens; in short: as §1
# [3] = test system: MT4; assay: Antiviral activity against PI resistant virus EP13 in MT-4 cell line; format: functional, cell-based; settings: Homo sapiens; in short: as §1
# [4] = test system: MT4; assay: Antiviral activity against PI resistant virus D545701 was determined in MT-4 cell line; format: functional, cell-based; settings: Homo sapiens; in short: as §1
# [5] = test system: MT4; assay: Antiviral activity against PI resistant virus EP13 was determined in MT-4 cell line; format: functional, cell-based; settings: Homo sapiens; in short: as §1
# [6] = test system: MT4; assay: Antiviral activity against wild-type HIV virus (HXB2) was determined in MT-4 cell line; format: functional, cell-based; settings: Homo sapiens; in short: as §1
# [7] = biological target: Human immunodeficiency virus type 1 protease (Human immunodeficiency virus 1, UniProt Q72874); assay: Inhibition of HIV-1 Protease activity
# [8] = Oral bioavailability in rat; format: ADME, organism-based; settings: in vivo
# [9] = Half life period in rat; format: ADME, organism-based; settings: in vivo
SMILES,pIC50 [1],pIC50 [2],pIC50 [3],pIC50 [4],pIC50 [5],pIC50 [6],pKi [7],bioavailability [8] [%],half-life [9] [h]
CC(C)(CCCN)CN(C[C@@H](O)[C@H](Cc1ccccc1)NC(=O)O[C@H]1CO[C@H]2OCC[C@H]21)S(=O)(=O)c1ccc2c(c1)OCO2,6.14,6.43,6.27,,,,,,
CNC(=O)NCCCC(C)(C)CN(C[C@@H](O)[C@H](Cc1ccccc1)NC(=O)O[C@H]1CO[C@H]2OCC[C@H]21)S(=O)(=O)c1ccc2c(c1)OCO2,,,,6.70,6.96,7.42,,,
COC(=O)NCCCC(C)(C)CN(C[C@@H](O)[C@H](Cc1ccccc1)NC(=O)O[C@H]1CO[C@H]2OCC[C@H]21)S(=O)(=O)c1ccc2c(c1)OCO2,,,,7.18,7.42,8.33,12.28,,
CC(C)(C)NC(=O)[C@@H]1CN(Cc2cccnc2)CCN1C[C@@H](O)C[C@@H](Cc1ccccc1)C(=O)N[C@H]1c2ccccc2C[C@H]1O,,,,6.36,6.48,7.30,,,
COC(=O)NCCCCC(C)(C)CN(C[C@@H](O)[C@H](Cc1ccccc1)NC(=O)O[C@H]1CO[C@H]2OCC[C@H]21)S(=O)(=O)c1ccc2c(c1)OCO2,,,,8.04,7.82,8.80,,20,1.3
COC(=O)NCCCCCC(C)(C)CN(C[C@@H](O)[C@H](Cc1ccccc1)NC(=O)O[C@H]1CO[C@H]2OCC[C@H]21)S(=O)(=O)c1ccc2c(c1)OCO2,,,,7.19,7.34,8.26,12.92,,
COC(=O)NCCC(C)(C)CN(C[C@@H](O)[C@H](Cc1ccccc1)NC(=O)O[C@H]1CO[C@H]2OCC[C@H]21)S(=O)(=O)c1ccc2c(c1)OCO2,,,,7.40,7.66,8.85,12.80,,
CC(C)(CCCNS(C)(=O)=O)CN(C[C@@H](O)[C@H](Cc1ccccc1)NC(=O)O[C@H]1CO[C@H]2OCC[C@H]21)S(=O)(=O)c1ccc2c(c1)OCO2,,,,6.82,7.33,7.48,,,
COC(=O)NCCCC(C)(C)CN(C[C@@H](O)[C@H](Cc1ccccc1)NC(=O)O[C@H]1CO[C@H]2OCC[C@H]21)S(=O)(=O)c1ccc(N)cc1,7.02,7.51,7.34,,,,12.59,,
Cc1c(O)cccc1C(=O)N[C@@H](CSc1ccccc1)[C@H](O)CN1C[C@H]2CCCC[C@H]2C[C@H]1C(=O)NC(C)(C)C,,,,< 6.00,6.35,6.49,,,
CC(=O)NCCCC(C)(C)CN(C[C@@H](O)[C@H](Cc1ccccc1)NC(=O)O[C@H]1CO[C@H]2OCC[C@H]21)S(=O)(=O)c1ccc2c(c1)OCO2,,,,6.92,7.52,7.64,,,
COC(=O)NCCCC(C)(C)CN(C[C@@H](O)[C@H](Cc1ccccc1)NC(=O)O[C@H]1CO[C@H]2OCC[C@H]21)S(=O)(=O)c1cccc(N)c1,,,,7.00,7.44,7.74,12.68,,
CC(C)CN(C[C@@H](O)[C@H](Cc1ccccc1)NC(=O)O[C@H]1CCOC1)S(=O)(=O)c1ccc(N)cc1,,,,< 6.00,6.36,6.89,10.24,,
